ChEMBL document CHEMBL4477243, “Discovery and SAR of a novel series of potent, CNS penetrant M4 PAMs based on a non-enolizable ketone core: Challenges in disposition” (Bioorg Med Chem Lett, 2016)

Key:
[1] = target: T1, Muscarinic acetylcholine receptor M4 (Homo sapiens, UniProt P08173); experiment: Positive allosteric modulation activity at human M4 receptor expressed in CHO cells co-expressing Gqi5 protein assessed as potentiation of EC20 acetyl choline-induced response by calcium mobilization assay; type: functional, cell-based; details: read-out: EC50
T1 sequence (P08173 whole entry): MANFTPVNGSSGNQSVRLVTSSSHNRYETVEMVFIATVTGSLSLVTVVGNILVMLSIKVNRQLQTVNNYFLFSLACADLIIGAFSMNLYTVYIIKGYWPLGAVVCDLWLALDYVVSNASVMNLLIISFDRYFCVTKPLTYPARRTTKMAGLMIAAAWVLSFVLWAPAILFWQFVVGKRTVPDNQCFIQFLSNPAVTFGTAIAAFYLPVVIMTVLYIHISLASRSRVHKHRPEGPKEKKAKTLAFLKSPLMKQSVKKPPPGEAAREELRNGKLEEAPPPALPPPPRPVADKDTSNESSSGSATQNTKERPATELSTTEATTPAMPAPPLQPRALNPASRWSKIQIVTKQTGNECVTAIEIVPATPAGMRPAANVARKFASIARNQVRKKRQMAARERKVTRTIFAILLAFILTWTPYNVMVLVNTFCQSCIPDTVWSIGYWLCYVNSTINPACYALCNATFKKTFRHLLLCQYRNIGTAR
Procedure, shortened: (§1)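 Calcium mobilization in CHO cells stably co-expressing human or rat M4 with the chimeric Gqi5 protein. Test compound given with a fixed EC20 concentration of acetylcholine. Potency reported as EC50; efficacy as % of the acetylcholine maximum. Means of three independent experiments, each in triplicate.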

[2] = target: T2, Muscarinic acetylcholine receptor M4 (Rattus norvegicus, UniProt P08485); experiment: Positive allosteric modulation activity at rat M4 receptor expressed in CHO cells co-expressing Gqi5 protein assessed as potentiation of EC20 acetyl choline-induced response by calcium mobilization assay; type: functional, cell-based; details: read-out: EC50; procedure, shortened: as §1
T2 sequence (P08485 whole entry): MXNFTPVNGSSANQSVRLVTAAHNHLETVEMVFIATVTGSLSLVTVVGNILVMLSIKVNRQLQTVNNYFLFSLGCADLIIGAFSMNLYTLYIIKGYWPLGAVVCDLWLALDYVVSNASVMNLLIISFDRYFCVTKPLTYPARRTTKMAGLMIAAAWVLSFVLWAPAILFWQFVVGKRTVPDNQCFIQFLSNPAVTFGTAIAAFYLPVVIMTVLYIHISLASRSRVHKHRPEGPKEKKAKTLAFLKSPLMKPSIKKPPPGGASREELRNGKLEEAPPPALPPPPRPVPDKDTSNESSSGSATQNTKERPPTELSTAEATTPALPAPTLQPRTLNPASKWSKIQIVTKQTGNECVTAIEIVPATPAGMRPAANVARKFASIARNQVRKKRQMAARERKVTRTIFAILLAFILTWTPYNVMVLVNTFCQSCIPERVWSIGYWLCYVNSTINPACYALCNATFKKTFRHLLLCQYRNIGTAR

[3] = target: T3, Muscarinic acetylcholine receptor M4 (Homo sapiens) (UniProt P08173); experiment: Positive allosteric modulation activity at human M4 receptor expressed in CHO cells co-expressing Gqi5 protein assessed as potentiation of EC20 acetyl choline-induced response by calcium mobilization assay relative to acetylcholine; type: functional, cell-based; procedure, shortened: as §1
T3 sequence (whole entry): T1 sequence (P08173 whole entry)

[4] = target: T4, Muscarinic acetylcholine receptor M4 (Rattus norvegicus) (UniProt P08485); experiment: Positive allosteric modulation activity at rat M4 receptor expressed in CHO cells co-expressing Gqi5 protein assessed as potentiation of EC20 acetyl choline-induced response by calcium mobilization assay relative to acetylcholine; type: functional, cell-based; procedure, shortened: as §1
T4 sequence (whole entry): T2 sequence (P08485 whole entry)

Cytochrome P450 = experiment: Inhibition of Cytochrome P450 (unknown origin); type: ADME, protein assay; details: human
Cytochrome P450 1A2 = target: T5, Cytochrome P450 1A2 (Homo sapiens, UniProt P05177); experiment: Inhibition of CYP1A2 (unknown origin); type: ADME
T5 sequence (P05177 whole entry): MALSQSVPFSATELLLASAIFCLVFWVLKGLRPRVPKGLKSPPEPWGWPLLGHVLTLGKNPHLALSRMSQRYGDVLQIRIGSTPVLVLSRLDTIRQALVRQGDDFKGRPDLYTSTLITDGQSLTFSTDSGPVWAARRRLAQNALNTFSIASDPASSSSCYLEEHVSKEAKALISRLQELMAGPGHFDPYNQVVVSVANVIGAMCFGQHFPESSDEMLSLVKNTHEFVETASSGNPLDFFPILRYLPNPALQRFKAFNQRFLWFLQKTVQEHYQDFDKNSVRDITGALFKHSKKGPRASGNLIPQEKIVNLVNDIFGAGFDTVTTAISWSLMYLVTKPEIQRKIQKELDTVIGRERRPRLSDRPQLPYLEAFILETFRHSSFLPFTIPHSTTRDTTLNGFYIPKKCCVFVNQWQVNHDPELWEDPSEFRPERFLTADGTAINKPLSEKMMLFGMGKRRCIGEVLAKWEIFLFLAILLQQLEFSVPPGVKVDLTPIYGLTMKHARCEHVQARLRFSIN

[5] = Fraction unbound in human plasma; type: ADME, cell-free
Procedure, shortened: (§2)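 Plasma protein binding, reported as fraction unbound in rat and human plasma. Single experiment (n=1) run in triplicate.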

[6] = Fraction unbound in rat plasma; type: ADME, cell-free; procedure, shortened: as §2
[7] = Ratio of drug level in Sprague-Dawley rat brain to plasma at 0.2 to 0.25 mg/kg, iv administered as cassette dose measured 0.25 hrs post dose; type: ADME, organism-based; details: brain and plasma
Procedure, shortened: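 Male Sprague-Dawley rats (n=1) received an IV cassette dose of 0.20-0.25 mg/kg. Brain and plasma sampled 0.25 hr post-administration. Total brain:plasma partition coefficient (Kp) measured; unbound coefficient (Kp,uu) calculated.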

[8] = Selectivity ratio of EC50 for rat M4 receptor expressed in CHO cells co-expressing Gqi5 protein to EC50 for human M4 receptor expressed in CHO cells co-expressing Gqi5 protein; type: cell-based

Work on Cc1nnc2sc(C(O)c3ccc(F)cc3F)c(N)c2c1C (centres undefined) yielded an EC50 [1] greater than 10000 nM and an EC50 [2] greater than 10000 nM.

With COc1ccc(C(O)c2sc3nc(C)cc(C)c3c2N)cc1 (centres undefined) the EC50 [1] was greater than 10000 nM and the EC50 [2] was greater than 10000 nM.

Molecule Nc1c(C(O)c2ccncc2)sc2nc(O)c3c(c12)CCCC3 (centres undefined) has an EC50 [1] greater than 10000 nM and an EC50 [2] greater than 10000 nM.

COc1ccc(C(=O)c2sc3nc(C)cc(C)c3c2N)cc1 gave an EC50 [1] of 479 nM, a %max [3] of 48% and an EC50 [2] of 490 nM. For the same molecule, the %max [4] was 54%, the “inhibition (INH)” value (Cytochrome P450) was “Not Active” and the “inhibition (INH)” value (Cytochrome P450 1A2) was “Active”. The fraction unbound [5] was 0.005 to 0.18, the fraction unbound [6] was 0.005 to 0.18 and the Kp at 0.25 h [7] was 0.83 to 6.95.

Work on Cc1nc2sc(C(O)c3cccnc3)c(N)c2c(C)c1Cl (centres undefined) yielded an EC50 [1] greater than 10000 nM and an EC50 [2] greater than 10000 nM.

Molecule Cc1nnc2sc(C(=O)c3ccncc3)c(N)c2c1C has an EC50 [1] of 891 nM, a %max [3] of 76% and an EC50 [2] of 3550 nM. For the same molecule, the %max [4] was 68%, the “inhibition (INH)” value (Cytochrome P450) was “Not Active” and the “inhibition (INH)” value (Cytochrome P450 1A2) was “Active”. For the same molecule, the fraction unbound [5] was 0.005 to 0.18 and the fraction unbound [6] was 0.005 to 0.18.

Molecule Cc1cc(C)c2c(N)c(C(=O)c3ccccc3)sc2n1 has an EC50 [1] of 891 nM, a %max [3] of 47% and an EC50 [2] of 1500 nM. For the same molecule, the %max [4] was 46%, the “inhibition (INH)” value (Cytochrome P450) was “Not Active” and the “inhibition (INH)” value (Cytochrome P450 1A2) was “Active”. For the same molecule, the fraction unbound [5] was 0.005 to 0.18, the fraction unbound [6] was 0.005 to 0.18 and the Kp at 0.25 h [7] was 0.83 to 6.95.

With COc1ccc(C(=O)c2sc3nnc(C)c(C)c3c2N)cc1 the EC50 [1] was 646 nM, the %max [3] was 63% and the EC50 [2] was 1450 nM. The %max [4] was 70%, the “inhibition (INH)” value (Cytochrome P450) was “Not Active” and the “inhibition (INH)” value (Cytochrome P450 1A2) was “Active”. For the same molecule, the fraction unbound [5] was 0.005 to 0.18, the fraction unbound [6] was 0.005 to 0.18 and the Kp at 0.25 h [7] was 0.83 to 6.95.

For Cc1cc(C)c2c(N)c(C(O)c3ccc(F)cc3F)sc2n1 (centres undefined), the EC50 [1] was greater than 10000 nM and the EC50 [2] was greater than 10000 nM.

Work on Cc1cc(C)c2c(N)c(C(=O)c3ccc(F)cc3F)sc2n1 yielded an EC50 [1] of 562 nM, a %max [3] of 39% and an EC50 [2] of 3980 nM. The %max [4] was 35%, the “inhibition (INH)” value (Cytochrome P450) was “Not Active” and the “inhibition (INH)” value (Cytochrome P450 1A2) was “Active”. The Ratio EC50 [8] was 4 to 7, the fraction unbound [5] was 0.005 to 0.18 and the fraction unbound [6] was 0.005 to 0.18. For the same molecule, the Kp at 0.25 h [7] was 0.83 to 6.95.

In the case of Cc1cc(C)c2c(N)c(C(=O)CCc3ccncc3)sc2n1, the EC50 [1] is reported as 479 nM, the %max [3] is reported as 59.1% and the EC50 [2] is reported as 540 nM. It also gave a %max [4] of 67.9% and a Kp at 0.25 h [7] of 11.

Work on Cc1nnc2sc(C(=O)c3cccnc3)c(N)c2c1C yielded an EC50 [1] of 105 nM, a %max [3] of 74% and an EC50 [2] of 417 nM. For the same molecule, the %max [4] was 95%, the “inhibition (INH)” value (Cytochrome P450) was “Not Active” and the “inhibition (INH)” value (Cytochrome P450 1A2) was “Active”. For the same molecule, the fraction unbound [5] was 0.005 to 0.18, the fraction unbound [6] was 0.005 to 0.18 and the Kp at 0.25 h [7] was 0.83 to 6.95.

Work on Cc1nnc2sc(C(=O)c3ccc(F)cc3F)c(N)c2c1C yielded an EC50 [1] of 331 nM, a %max [3] of 55% and an EC50 [2] of 380 nM. The %max [4] was 66%, the “inhibition (INH)” value (Cytochrome P450) was “Not Active” and the “inhibition (INH)” value (Cytochrome P450 1A2) was “Active”. The fraction unbound [5] was 0.005 to 0.18, the fraction unbound [6] was 0.005 to 0.18 and the Kp at 0.25 h [7] was 0.83 to 6.95.

Molecule Cc1cc(C)c2c(N)c(C(O)c3ccc(O)cc3)sc2n1 (centres undefined) has an EC50 [1] greater than 10000 nM and an EC50 [2] greater than 10000 nM.

With Cc1nc2sc(C(=O)c3ccccc3)c(N)c2c(C)c1Cl the EC50 [1] was 372 nM, the %max [3] was 45% and the EC50 [2] was 692 nM. The %max [4] was 43%, the “inhibition (INH)” value (Cytochrome P450) was “Not Active” and the “inhibition (INH)” value (Cytochrome P450 1A2) was “Active”. The fraction unbound [5] was 0.005 to 0.18 and the fraction unbound [6] was 0.005 to 0.18.

With Nc1c(C(=O)c2ccncc2)sc2nc(OCCN3CCOCC3)c3c(c12)CCC3 the EC50 [1] was 76 nM, the EC50 [2] was 417 nM and the “inhibition (INH)” value (Cytochrome P450) was “Not Active”. The “inhibition (INH)” value (Cytochrome P450 1A2) was “Active”, the fraction unbound [5] was 0.005 to 0.18 and the fraction unbound [6] was 0.005 to 0.18.
